Measured values collected from several papers.
Target: Mitogen-activated protein kinase kinase kinase 2 (MAP3K2, Homo sapiens, UniProt Q9Y2U5)
One construct used (Q9Y2U5 1-619): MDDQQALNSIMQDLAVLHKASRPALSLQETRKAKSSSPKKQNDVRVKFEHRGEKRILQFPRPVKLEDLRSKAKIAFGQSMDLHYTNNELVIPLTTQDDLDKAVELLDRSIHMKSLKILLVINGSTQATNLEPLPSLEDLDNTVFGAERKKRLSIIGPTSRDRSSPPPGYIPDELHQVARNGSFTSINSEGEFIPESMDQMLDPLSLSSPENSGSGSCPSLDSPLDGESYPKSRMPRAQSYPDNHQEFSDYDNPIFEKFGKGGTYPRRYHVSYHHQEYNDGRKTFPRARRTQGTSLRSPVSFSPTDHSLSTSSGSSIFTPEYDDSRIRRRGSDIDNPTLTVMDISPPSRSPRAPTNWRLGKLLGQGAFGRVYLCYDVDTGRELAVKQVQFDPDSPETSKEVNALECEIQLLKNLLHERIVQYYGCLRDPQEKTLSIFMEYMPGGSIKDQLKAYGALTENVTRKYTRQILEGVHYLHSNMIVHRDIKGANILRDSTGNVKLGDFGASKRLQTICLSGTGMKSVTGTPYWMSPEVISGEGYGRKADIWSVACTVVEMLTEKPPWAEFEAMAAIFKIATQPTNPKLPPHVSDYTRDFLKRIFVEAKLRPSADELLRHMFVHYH

Compound | observed | method | concentration | remaining binding
Cc1nc(N2CC[C@@H](O)C2)ncc1-c1cc(C(F)(F)F)cc2[nH]ncc12 | binding | competition with immobilised ligand | 1 µM | 60%
COc1cnc(Nc2cccc(S(N)(=O)=O)c2)nc1N1CCN(c2ccccc2)C(=O)C1 | binding | competition with immobilised ligand | 1 µM | 74%
CN(CCCC(F)(F)F)c1nccc(-c2cnn3ncccc23)n1 | binding | – | 1 µM | 96%
Cc1c(NC(=O)c2cc(C(N)=O)nc3cc(F)ccc23)c(C(F)(F)F)nn1Cc1ccc(C(C)(C)C)cc1 | cell-free assay | competition with immobilised ligand | 1 µM | 100%
Cc1cnc(Nc2ccc(C(=O)N3CCC(N4CCCC4)CC3)cc2)nc1-c1cc2ccccc2s1 | binding | competition with immobilised ligand | 1 µM | 5.1%
O=C(Nc1c[nH]nc1C(=O)NC1CCNCC1)c1cc(F)cc(F)c1 | binding | competition with immobilised ligand | 1 µM | 94%
O=S(=O)(NC1CCC(c2cc(F)ccc2F)(S(=O)(=O)c2ccc(Cl)cc2)CC1)C(F)(F)F (stereo not drawn) | cell-free assay | competition with immobilised ligand | 1 µM | 98%
O=C(NCCCN1CCOCC1)c1ccc(Nc2ncc(Cl)c(-c3ccc(Cl)s3)n2)cc1 | binding | competition with immobilised ligand | 1 µM | 2.3%
COc1cnc(Nc2cccc(S(N)(=O)=O)c2)nc1N1CCN(c2ccccc2)CC1 | binding | competition with immobilised ligand | 1 µM | 68%
C[C@@H]1CN(c2cc(-c3nn(C)c4ccc(OC5(C)CC5)cc34)ncn2)C[C@H](C)O1 | cell-free assay | competition with immobilised ligand | 1 µM | 83%
c1cnn2ncc(-c3ccnc(N4CCC45COC5)n3)c2c1 | binding | – | 1 µM | 58%
O=C(c1ccc(Nc2nccc(-c3cc4ccccc4s3)n2)cc1)N1CCC(N2CCCC2)CC1 | binding | competition with immobilised ligand | 1 µM | 43%
C[C@H]1CCN(c2nccc(-c3cnn4ncccc34)n2)C1 | binding | – | 1 µM | 81%
O=C(Nc1cccnn1)N1CCC(=Cc2cccc(Oc3ccc(C(F)(F)F)cn3)c2)CC1 | cell-free assay | competition with immobilised ligand | 1 µM | 100%
CC1CCCN1c1nccc(-c2cnn3ncccc23)n1 (stereo not drawn) | binding | – | 1 µM | 98%
COc1ncc2cc3ccccc3nc2c1C#N | cell-free assay | competition with immobilised ligand | 5 µM | 91%
CN(C)c1ncc(F)c(-c2cnn3ncccc23)n1 | binding | – | 1 µM | 81%
FC(F)(F)Oc1cccc(-c2cnc3ccc(-c4ccncc4)nn23)c1 | cell-free assay | competition with immobilised ligand | 5 µM | 79%
N[C@@H]1CCN(c2nccc(-c3cnn4ncccc34)n2)C1 | binding | – | 1 µM | 100%
O=C(O)[C@@H]1[C@@H](Cn2nnc3ccccc3c2=O)CC[C@H]1C(=O)c1ccc(OCCC2CCOCC2)cc1 | cell-free assay | competition with immobilised ligand | 1 µM | 100%
CCN1CCN(Cc2ccc(C(=O)Nc3ccc(C)c(Oc4ccc5c(c4)CC(=O)N5)c3)cc2C(F)(F)F)CC1 | binding | competition with immobilised ligand | 1 µM | 100%
